The values that follow come from ChEMBL document CHEMBL4339218, “Discovering New Casein Kinase 1d Inhibitors with an Innovative Molecular Dynamics Enabled Virtual Screening Workflow” (ACS Med Chem Lett, 2019).

For assay [1], the target named is T1, Casein kinase I isoform delta (Homo sapiens, UniProt P48730). As to the kind of experiment: Inhibition of CSNK1D (unknown origin) at 1 uM using CSNK1D/Ser/Thr 11 peptide incubated for 1 hr by FRET based Z'-LYTE assay relative to untreated control. The procedure, abridged: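 Single-point test at 1 μM ligand, in duplicate, reported as mean ± SD. Coupled-enzyme FRET readout in which a development protease cleaves only nonphosphorylated peptide. Development reagent B (1:16) then added. Coumarin/fluorescein emission ratio read after 400 nm excitation.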
Target sequence in this assay (P48730 whole entry, looked up, canonical isoform): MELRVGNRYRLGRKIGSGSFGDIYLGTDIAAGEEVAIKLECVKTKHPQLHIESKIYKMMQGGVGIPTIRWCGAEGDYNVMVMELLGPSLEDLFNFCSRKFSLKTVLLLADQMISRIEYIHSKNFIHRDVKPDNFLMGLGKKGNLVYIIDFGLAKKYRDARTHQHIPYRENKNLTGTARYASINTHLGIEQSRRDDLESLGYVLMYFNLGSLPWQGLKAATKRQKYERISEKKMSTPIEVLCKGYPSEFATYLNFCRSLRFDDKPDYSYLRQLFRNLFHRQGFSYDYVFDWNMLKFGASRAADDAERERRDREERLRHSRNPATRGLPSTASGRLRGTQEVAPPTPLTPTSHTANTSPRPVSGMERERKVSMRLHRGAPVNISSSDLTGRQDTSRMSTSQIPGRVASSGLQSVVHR

For assay [2], the target named is T1, Casein kinase I isoform delta. As to the kind of experiment: Inhibition of CSNK1D (unknown origin) using CSNK1D/Ser/Thr 11 peptide incubated for 1 hr by FRET based Z'-LYTE assay. In short, it runs like this:
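Full dose–response curve used for IC50. Duplicates, averaged with SD. Protease development reagent B (1:16) then added. Phosphorylation taken from the donor coumarin/acceptor fluorescein emission ratio at 400 nm excitation.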
Target sequence in this assay (P48730 whole entry, canonical isoform): as the sequence (P48730 whole entry, looked up, canonical isoform) above

Consider `C[C@@H](NC(=O)c1ccc2[nH]nc(-c3cccc(NS(C)(=O)=O)c3)c2c1)c1ccccc1`, for which the inhibition in assay [1] was 66%. In addition, in assay [2], 1030 nM corresponded to half-maximal inhibition (IC50).

In the case of `O=C1CCCN1Cc1nnc(-c2ccc3[nH]nc(-c4ccc(F)cc4)c3c2)[nH]1`, in assay [1], the inhibition is 25%.

`CNC(=O)c1ccc2[nH]nc(-c3cccc(C(=O)NCc4cccc5ccccc45)c3)c2c1` came in with an inhibition in assay [1] of 80%. Moreover, the IC50 in assay [2] was determined as 354 nM.

In the case of `CN(C)Cc1n[nH]c(-c2ccc3[nH]nc(-c4cccc(C(=O)Nc5ccc(F)cc5)c4)c3c2)n1`, the inhibition in assay [1] is 99%. The same compound returned an IC50 in assay [2] of 134 nM.

In the case of `CNC(=O)c1ccc2[nH]nc(-c3cccc(C(=O)NCc4cnc(C)nc4N)c3)c2c1`, the inhibition in assay [1] is 92%.

Regarding `Fc1ccc(-c2n[nH]c3ccc(-c4n[nH]c(CN5CCCC5)n4)cc23)cc1`, the inhibition in assay [1] turned out to be 53%. Also, in assay [2], the IC50 came out at 848 nM.

In assay [1], `CNC(=O)c1ccc2[nH]nc(-c3cccc(C(=O)Nc4cc(-c5ccccn5)n[nH]4)c3)c2c1` registered an inhibition of 57%.
